Measurements reported in ChEMBL document CHEMBL1137655, “Isoxyl activation is required for bacteriostatic activity against Mycobacterium tuberculosis” (2007).
≈ marks a conversion by molar mass, not a printed value.

Columns and labels:
[1] = tested on: Mycobacterium tuberculosis; assay: Antimycobacterial activity against Mycobacterium tuberculosis H37Rv ATCC 25618 overexpressing ethR gene by colorimetric resazurin microtiter assay; assay type: functional
How it was run: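 Resazurin colorimetric microtiter MIC in 7H9-ADC broth at 37°C, for H37Rv carrying ethR on pVV vector; ISO tested up to 40 μg/ml, the solubility limit.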

[2] = tested on: Mycobacterium tuberculosis; assay: Antimycobacterial activity against Mycobacterium tuberculosis MT1K ISO-R22 mutant expressing VV16 plasmid by colorimetric resazurin microtiter assay; assay type: functional
How it was run: (§1)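 Resazurin colorimetric microtiter MIC in 7H9-ADC broth with 2% DMSO at 37°C; strains carry empty pVV16 or pVVethA complementation vector; ISO tested up to 40 μg/ml, highest soluble level.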

[3] = tested on: Mycobacterium tuberculosis; assay: Antimycobacterial activity against Mycobacterium tuberculosis MT1K ISO-R22 mutant overexpressing ethA gene by colorimetric resazurin microtiter assay; assay type: functional; how it was run: as §1
[4] = tested on: Mycobacterium tuberculosis; assay: Antimycobacterial activity against Mycobacterium tuberculosis MT1K ISO-R33 mutant expressing VV16 plasmid by colorimetric resazurin microtiter assay; assay type: functional; how it was run: as §1
[5] = tested on: Mycobacterium tuberculosis; assay: Antimycobacterial activity against Mycobacterium tuberculosis MT1K ISO-R33 mutant overexpressing ethA gene by colorimetric resazurin microtiter assay; assay type: functional; how it was run: as §1
[6] = tested on: Mycobacterium tuberculosis; assay: Ratio of MIC for wild-type Mycobacterium tuberculosis H37Rv expressing VV16 plasmid to MIC for Mycobacterium tuberculosis H37Rv overexpressing ethA gene; assay type: functional
How it was run: (§2)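 Ratio of resazurin microtiter MICs in 7H9-ADC broth for H37Rv carrying pVVethR or pVVethA versus empty pVV16; ethA strain run at 32°C, ethR at 37°C.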

[7] = tested on: Mycobacterium tuberculosis; assay: Ratio of MIC for Mycobacterium tuberculosis H37Rv overexpressing ethR gene to MIC for wild-type Mycobacterium tuberculosis H37Rv expressing VV16 plasmid; assay type: functional; how it was run: as §2
[8] = tested on: Mycobacterium tuberculosis; assay: microbe, parasite or virus in culture; details: H37Rv ATCC 25618

For `CC(C)CCOc1ccc(NC(=S)Nc2ccc(OCCC(C)C)cc2)cc1` [TIOCARLIDE], the MIC [1] was over 40 µg/mL, the MIC [2] was over 40 µg/mL and the MIC [3] was 5 µg/mL (≈ 12.5 µM). For the same compound, the MIC [4] was over 40 µg/mL, the MIC [5] was 5 µg/mL (≈ 12.5 µM) and the “fold change (FC)” value [6] was 2. The “fold change (FC)” value [7] was 8 and the MIC [8] was 2.5 µg/mL (≈ 6.24 µM).
